According to ChEMBL document CHEMBL2417508, “Synthesis and evaluation of a 125I-labeled iminodihydroquinoline-derived tracer for imaging of voltage-gated sodium channels” (Bioorg Med Chem Lett, 2013):

Tests used:
[1] = target: Sodium channel protein type 2 subunit alpha (Rattus norvegicus, UniProt P04775); experiment: Inhibition of rat brain voltage-gated sodium channel subunit alpha Nav1.2-mediated current expressed in CHO cells; type: cell-based
[2] = Inhibition of voltage-gated sodium channel in rat brain homogenate; type: tissue-based
Outline: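 Radioligand displacement of [3H]batrachotoxin binding was measured in rat brain homogenates, and IC50 was derived.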

Rattus norvegicus = organism: Rattus norvegicus; experiment: Binding affinity to voltage-gated sodium channel in rat brain synaptosomal membranes relative to control; type: cell membranes
[3] = Binding affinity to voltage-gated sodium channel in rat brain synaptosomal membranes; type: cell membranes

Chain of Sodium channel protein type 2 subunit alpha (P04775 whole entry): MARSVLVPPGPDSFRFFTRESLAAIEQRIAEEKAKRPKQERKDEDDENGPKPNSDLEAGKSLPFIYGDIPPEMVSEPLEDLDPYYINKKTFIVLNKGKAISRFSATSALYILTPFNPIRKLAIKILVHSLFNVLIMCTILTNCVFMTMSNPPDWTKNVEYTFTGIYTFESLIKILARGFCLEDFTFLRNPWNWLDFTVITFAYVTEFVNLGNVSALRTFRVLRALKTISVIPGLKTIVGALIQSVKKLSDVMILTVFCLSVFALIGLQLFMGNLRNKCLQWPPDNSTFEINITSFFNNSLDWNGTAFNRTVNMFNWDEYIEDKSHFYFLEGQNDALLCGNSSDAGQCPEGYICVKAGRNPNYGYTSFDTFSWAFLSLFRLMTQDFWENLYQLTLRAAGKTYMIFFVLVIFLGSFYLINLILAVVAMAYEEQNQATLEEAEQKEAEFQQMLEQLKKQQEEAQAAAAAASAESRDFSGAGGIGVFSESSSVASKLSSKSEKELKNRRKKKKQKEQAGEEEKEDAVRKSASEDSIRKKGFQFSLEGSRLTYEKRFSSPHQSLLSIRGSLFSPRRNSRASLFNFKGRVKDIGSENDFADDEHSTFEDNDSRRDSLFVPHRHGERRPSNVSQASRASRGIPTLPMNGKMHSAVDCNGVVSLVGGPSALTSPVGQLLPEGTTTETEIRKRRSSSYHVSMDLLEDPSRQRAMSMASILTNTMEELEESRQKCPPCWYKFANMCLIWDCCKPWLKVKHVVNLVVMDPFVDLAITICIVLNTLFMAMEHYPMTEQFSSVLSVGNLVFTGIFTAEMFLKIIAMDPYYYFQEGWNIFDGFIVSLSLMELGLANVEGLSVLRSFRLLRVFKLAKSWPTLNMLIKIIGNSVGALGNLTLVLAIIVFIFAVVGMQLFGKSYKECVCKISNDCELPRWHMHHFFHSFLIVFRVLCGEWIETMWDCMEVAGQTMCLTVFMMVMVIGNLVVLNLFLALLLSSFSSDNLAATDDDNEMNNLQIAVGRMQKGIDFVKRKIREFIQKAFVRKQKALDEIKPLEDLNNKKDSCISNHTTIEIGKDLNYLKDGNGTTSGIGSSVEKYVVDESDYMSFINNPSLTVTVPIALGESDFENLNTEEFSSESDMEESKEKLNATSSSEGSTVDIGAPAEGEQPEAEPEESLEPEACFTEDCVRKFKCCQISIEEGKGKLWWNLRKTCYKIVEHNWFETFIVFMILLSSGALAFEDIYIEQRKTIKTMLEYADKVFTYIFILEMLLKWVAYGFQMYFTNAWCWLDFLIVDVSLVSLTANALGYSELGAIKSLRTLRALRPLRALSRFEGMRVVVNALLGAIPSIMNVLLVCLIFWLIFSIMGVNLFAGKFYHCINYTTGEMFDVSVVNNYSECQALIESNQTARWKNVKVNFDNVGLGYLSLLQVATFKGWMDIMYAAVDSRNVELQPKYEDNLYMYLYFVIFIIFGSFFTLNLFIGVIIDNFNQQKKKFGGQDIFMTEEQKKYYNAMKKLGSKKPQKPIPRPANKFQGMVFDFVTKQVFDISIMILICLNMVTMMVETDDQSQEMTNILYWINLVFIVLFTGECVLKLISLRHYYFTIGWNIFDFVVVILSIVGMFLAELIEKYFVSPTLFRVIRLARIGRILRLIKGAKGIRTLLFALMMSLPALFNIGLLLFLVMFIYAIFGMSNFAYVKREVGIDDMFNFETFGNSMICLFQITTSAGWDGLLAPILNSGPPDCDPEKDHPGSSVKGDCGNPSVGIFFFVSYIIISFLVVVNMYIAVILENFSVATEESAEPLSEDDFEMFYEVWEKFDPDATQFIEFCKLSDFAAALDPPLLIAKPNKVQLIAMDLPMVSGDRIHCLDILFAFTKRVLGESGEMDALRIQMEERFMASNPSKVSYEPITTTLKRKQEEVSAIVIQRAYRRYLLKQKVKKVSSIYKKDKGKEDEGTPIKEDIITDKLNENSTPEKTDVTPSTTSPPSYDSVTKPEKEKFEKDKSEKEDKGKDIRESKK

CCCCC/N=c1\ccn(Cc2ccccc2)c2cc(Cl)ccc12
IC50 [1]: 9 nM
IC50 [2]: 8.1 nM
Bmax (Rattus norvegicus): 5.4 pmol/mg
Kd [3]: 2.2 nM
